Source: ChEMBL document CHEMBL3745692, “Novel iodoacetamido benzoheterocyclic derivatives with potent antileukemic activity are inhibitors of STAT5 phosphorylation” (Eur J Med Chem, 2016)

Assays:
[1] = system: K562; experiment: Antiproliferative activity against human K562 cells after 48 hrs by trypan blue dye exclusion assay; format: functional, cell-based; details: K562, 48 h
[2] = system: K562; experiment: Induction of apoptosis in human K562 cells after 48 hrs by annexinV and propidium iodide staining based flow cytometry; format: functional, cell-based; details: K562, 48 h
How it was run: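 After 48 h drug exposure, 1×10^6 cells were washed in PBS and spun at 200×g for 5 min. They were stained with FITC-annexin V plus propidium iodide for 15 min at 20 °C and annexin V-positive cells counted by flow cytometry. Apoptosis was also scored morphologically with acridine orange/ethidium bromide, counting at least 300 cells. AC50 is the concentration inducing apoptosis in 50% of cells; mean ± SE from two to three experiments.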

[3] = target: T1, Signal transducer and activator of transcription 5A (Homo sapiens) (UniProt P42229); experiment: Inhibition of STAT5 phosphorylation in human K562 cells at 2 uM after 24 hrs by flow cytometry (reference value: 315.56); format: cell-based
T1 sequence (whole entry): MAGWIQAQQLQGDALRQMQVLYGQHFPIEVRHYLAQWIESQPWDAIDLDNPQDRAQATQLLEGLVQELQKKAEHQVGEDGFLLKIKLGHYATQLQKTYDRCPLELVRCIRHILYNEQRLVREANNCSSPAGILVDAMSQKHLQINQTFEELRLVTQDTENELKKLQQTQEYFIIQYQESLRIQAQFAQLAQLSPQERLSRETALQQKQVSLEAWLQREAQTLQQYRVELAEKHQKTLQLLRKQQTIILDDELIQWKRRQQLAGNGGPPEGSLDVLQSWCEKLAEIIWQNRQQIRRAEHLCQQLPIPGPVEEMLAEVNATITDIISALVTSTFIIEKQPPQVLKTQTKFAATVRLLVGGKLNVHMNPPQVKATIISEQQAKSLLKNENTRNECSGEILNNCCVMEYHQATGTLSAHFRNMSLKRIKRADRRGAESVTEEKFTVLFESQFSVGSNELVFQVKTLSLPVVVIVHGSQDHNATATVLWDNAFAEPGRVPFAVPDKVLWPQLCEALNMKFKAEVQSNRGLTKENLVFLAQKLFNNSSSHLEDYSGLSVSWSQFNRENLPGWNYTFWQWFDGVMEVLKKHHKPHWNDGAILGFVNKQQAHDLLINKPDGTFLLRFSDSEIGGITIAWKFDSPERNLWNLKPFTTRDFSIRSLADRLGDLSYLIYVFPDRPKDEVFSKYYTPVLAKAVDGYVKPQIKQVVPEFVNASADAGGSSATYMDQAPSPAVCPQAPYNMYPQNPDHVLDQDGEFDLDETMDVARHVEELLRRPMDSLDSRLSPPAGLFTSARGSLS
How it was run: (§1)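 After 24 h exposure, about 1×10^6 K562 cells were PBS-washed and fixed/permeabilised for 20 min at 4 °C. They were then stained for 30 min at 4 °C with PE-conjugated anti-pSTAT5 monoclonal antibody, with an isotype antibody as control. Median fluorescence was read by flow cytometry and compared with untreated cells stained for pSTAT5.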

[4] = system: K562; experiment: Cell cycle arrest in human K562 cells assessed as accumulation at G1 phase at 2 uM for 24 hrs by propidium iodide staining based flow cytometry (reference value: 39.27%); format: functional
How it was run: (§2)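 K562 cells were exposed to compound for 24 h. They were then washed in ice-cold PBS and resuspended at 1×10^6/mL in a hypotonic solution of propidium iodide 50 µg/mL in 0.1% sodium citrate with 0.03% NP-40. After 30 min, DNA content was read by flow cytometry as single-parameter histograms and cell cycle phase distribution (%) was modelled.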

[5] = system: K562; experiment: Cell cycle arrest in human K562 cells assessed as accumulation at S-phase at 2 uM for 24 hrs by propidium iodide staining based flow cytometry (reference value: 47.84%); format: functional; how it was run: as §2
[6] = system: K562; experiment: Cell cycle arrest in human K562 cells assessed as accumulation at G2M-phase at 2 uM for 24 hrs by propidium iodide staining based flow cytometry (reference value: 12.89%); format: functional; how it was run: as §2
[7] = target: Tubulin (Bos taurus, UniProt Q6B856+Q862L2+Q862F3); experiment: Inhibition of bovine brain tubulin polymerization by spectrophotometry
How it was run: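 Bovine brain tubulin (10 µM) was pre-incubated with varying compound concentrations in glutamate buffer at 30 °C, then cooled to 0 °C. GTP was added ([…] final) and the mixture warmed to 30 °C. Assembly was followed by turbidity at 350 nm.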

[8] = organism: Bos taurus; experiment: Inhibition of [3H]colchicine binding to bovine tubulin at 5 uM by DEAE-cellulose filter method
How it was run: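 Reaction mixtures contained 1 µM tubulin, 5 µM [3H]colchicine and 5 µM test compound. Result is given as % inhibition of colchicine binding ± SD.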

[9] = target: T1, Signal transducer and activator of transcription 5A (Homo sapiens); experiment: Inhibition of STAT5 phosphorylation in human K562 cells at 3 uM after 24 hrs by flow cytometry (reference value: 315.56); format: cell-based; how it was run: as §1
[10] = target: T1, Signal transducer and activator of transcription 5A (Homo sapiens); experiment: Inhibition of STAT5 phosphorylation in human K562 cells at 3 uM after 24 hrs by flow cytometry relative to control; format: cell-based; how it was run: as §1
[11] = system: K562; experiment: Cell cycle arrest in human K562 cells assessed as accumulation at G1 phase at 3 uM for 24 hrs by propidium iodide staining based flow cytometry (reference value: 39.27%); format: functional
How it was run: (§3)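 K562 cells in RPMI 1640 with 10% FCS, penicillin/streptomycin and L-glutamine, 5% CO2, 37 °C; exposed 24 h. Cells washed in ice-cold PBS, resuspended at 1×10^6/mL in hypotonic solution of propidium iodide 50 µg/mL in 0.1% sodium citrate plus 0.03% nonidet P-40 for 30 min. DNA content read as single-parameter flow cytometry histograms; phase distribution modelled.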

[12] = system: K562; experiment: Cell cycle arrest in human K562 cells assessed as accumulation at S-phase at 3 uM for 24 hrs by propidium iodide staining based flow cytometry (reference value: 47.84%); format: functional; how it was run: as §3
[13] = system: K562; experiment: Cell cycle arrest in human K562 cells assessed as accumulation at G2M-phase at 3 uM for 24 hrs by propidium iodide staining based flow cytometry (reference value: 12.89%); format: functional; how it was run: as §3
[14] = target: T1, Signal transducer and activator of transcription 5A (Homo sapiens); experiment: Inhibition of STAT5 phosphorylation in human K562 cells at 0.75 uM after 24 hrs by flow cytometry (reference value: 315.56); format: cell-based; how it was run: as §1
[15] = system: K562; experiment: Cell cycle arrest in human K562 cells assessed as accumulation at G1 phase at 0.75 uM for 24 hrs by propidium iodide staining based flow cytometry (reference value: 39.27%); format: functional; how it was run: as §2
[16] = system: K562; experiment: Cell cycle arrest in human K562 cells assessed as accumulation at S-phase at 0.75 uM for 24 hrs by propidium iodide staining based flow cytometry (reference value: 47.84%); format: functional; how it was run: as §2
[17] = system: K562; experiment: Cell cycle arrest in human K562 cells assessed as accumulation at G2M-phase at 0.75 uM for 24 hrs by propidium iodide staining based flow cytometry (reference value: 12.89%); format: functional; how it was run: as §2

## COc1cc(C(=O)c2cc3cccc(NC(=O)CI)c3o2)cc(OC)c1OC
[1]
  IC50: > 50000 nM
[2]
  AC50: > 50000 nM

## COc1cc(C(=O)c2cc3cc(NC(=O)CI)ccc3s2)cc(OC)c1OC
[3]
  Flu intensity: 279
[1]
  IC50: 800 nM
[2]
  AC50: 4200 nM
[4]
  Activity: 32.96%
[5]
  Activity: 54.92%
[6]
  Activity: 12.12%

## COc1cc(C(=O)c2cc3c(NC(=O)CI)cccc3o2)cc(OC)c1OC
[3]
  Flu intensity: 272
[1]
  IC50: 800 nM
[2]
  AC50: 4500 nM
[4]
  Activity: 33.67%
[5]
  Activity: 53.09%
[6]
  Activity: 16.24%

## COc1cc(C(=O)c2c(NC(=O)CI)c3cccc(OC)c3n2C)cc(OC)c1OC
[3]
  Flu intensity: 58.2
[7]
  IC50: 2000 nM
[8]
  inhibition: 38%
[1]
  IC50: 800 nM
[2]
  AC50: 4600 nM
[4]
  Activity: 77.64%
[5]
  Activity: 19.55%
[6]
  Activity: 2.81%

## COc1ccc2c(NC(=O)CI)c(C(=O)c3cc(OC)c(OC)c(OC)c3)oc2c1
[7]
  IC50: 1800 nM
[8]
  inhibition: 54%
[1]
  IC50: 120 nM
[2]
  AC50: 450 nM

## COc1cc(C(=O)c2[nH]c3ccccc3c2NC(=O)CI)cc(OC)c1OC
[9]
  Flu intensity: 222
[10]
  inhibition: 30%
[1]
  IC50: 500 nM
[2]
  AC50: 2400 nM
[11]
  Activity: 31.82%
[12]
  Activity: 57.79%
[13]
  Activity: 9.39%

## COc1cc(C(=O)c2cc3ccc(NC(=O)CI)cc3o2)cc(OC)c1OC
[9]
  Flu intensity: 289
[1]
  IC50: 600 nM
[2]
  AC50: 2900 nM
[11]
  Activity: 37.06%
[12]
  Activity: 51.3%
[13]
  Activity: 11.1%

## COc1cc(C(=O)c2oc3ccccc3c2NC(=O)CI)cc(OC)c1OC
[9]
  Flu intensity: 98.3
[7]
  IC50: > 20000 nM
[1]
  IC50: 900 nM
[2]
  AC50: 6500 nM
[11]
  Activity: 75.37%
[12]
  Activity: 20.98%
[13]
  Activity: 3.65%

## COc1cc(C(=O)c2cc3cc(NC(=O)CI)cc(OC)c3s2)cc(OC)c1OC
[3]
  Flu intensity: 201
[1]
  IC50: 780 nM
[2]
  AC50: 3700 nM
[4]
  Activity: 19.94%
[5]
  Activity: 33.7%
[6]
  Activity: 45.36%

## COc1cc(C(=O)c2sc3ccccc3c2NC(=O)CI)cc(OC)c1OC
[1]
  IC50: 18000 nM
[2]
  AC50: 28000 nM

## COc1cc(C(=O)c2c(NC(=O)CI)c3ccccc3n2C)cc(OC)c1OC
[1]
  IC50: 4300 nM
[2]
  AC50: 8200 nM

## COc1cc(C(=O)c2cc3cc(NC(=O)CI)cc(OC)c3o2)cc(OC)c1OC
[14]
  Flu intensity: 316
[1]
  IC50: 400 nM
[2]
  AC50: 2200 nM
[15]
  Activity: 34.66%
[16]
  Activity: 57.32%
[17]
  Activity: 8.02%
